TNAP act hi DEA – TNAP (human) activation, high acceptor; P05186; purified TNAP, CDP-star luminescence, 1 M DEA, 30 min; hits give high values; 0 = EDTA background, 1 = DMSO-only activity; activation factor at 20 µM; 200,000 tested, under 10 active;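 active = activation factor at least 2 at 20 µM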
Target sequence (P05186 whole entry, looked up): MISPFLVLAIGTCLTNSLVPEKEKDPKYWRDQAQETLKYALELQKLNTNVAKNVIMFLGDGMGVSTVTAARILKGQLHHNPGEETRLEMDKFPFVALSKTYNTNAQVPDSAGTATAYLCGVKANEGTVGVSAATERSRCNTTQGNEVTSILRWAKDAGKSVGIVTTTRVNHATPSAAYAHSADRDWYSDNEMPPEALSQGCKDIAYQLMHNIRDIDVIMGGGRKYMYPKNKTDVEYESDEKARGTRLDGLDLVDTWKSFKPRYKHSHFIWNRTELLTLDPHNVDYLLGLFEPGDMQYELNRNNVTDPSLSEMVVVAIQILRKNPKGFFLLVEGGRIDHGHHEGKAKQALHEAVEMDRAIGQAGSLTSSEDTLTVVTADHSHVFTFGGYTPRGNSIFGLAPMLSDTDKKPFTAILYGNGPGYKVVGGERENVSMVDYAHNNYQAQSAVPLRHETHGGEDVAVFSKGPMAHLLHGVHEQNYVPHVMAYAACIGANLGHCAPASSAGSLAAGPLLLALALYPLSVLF
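system = human TNAP | amount = enzyme diluted 1/800 final | reagent = 100 µM CDP-star substrate | signal = luminescent substrate turnover signal | dosing = one dose, 20 µM | benchmarks = EDTA negative control, DMSO positive control | measure = activation factor | timing = 30 min reaction, room temperature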
Furin inh – blocks human furin protease activity; P09958; purified furin, fluorogenic substrate cleavage; inhibition, % at 20 µM or 30 µM; 220,000 compounds, 0.061% hits; AID 463115; in the data active = inhibition above about 25%
Pf gametocyte – kills late stage P. falciparum gametocytes. 150,000 compounds, 0.065% hits. AID 743093. P. falciparum stage V gametocytes, ATP luminescence, 24 h. inhibition, % at 10.9 µM;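 active = inhibition above the mean plus 3 SD of compounds within the control limits, set per campaign, cut at about 38% in these data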;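 also: 0% = DMSO wells and 100% = medium only without gametocytes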
TNAP inh hiacc – blocks human TNAP under high phosphate acceptor concentration. P05186. purified TNAP, CDP-star luminescence, 1 M DEA. inhibition, % at 20 µM. 200,000 compounds, 0.03% hits;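 active = over 50% inhibition of tissue-nonspecific alkaline phosphatase at 20 µM in the single-dose screen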;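 also: plate controls were DMSO wells for no effect and EDTA-quenched wells as full inhibition for full effect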
HMGR II inh – E. faecalis class II HMG-CoA reductase inhibition; purified E. faecalis HMGR, NADPH absorbance 340 nm kinetic; 190,000 compounds, 0.41% hits; AID 1066; inhibition, % at 10 µM;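 active = inhibition above a set limit, the median over all tested compounds plus 3 SD, cut at about 9.5% in these data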;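 also: enzyme runs in reverse so mevalonate oxidation gives rising NADPH absorbance; 0% = complete reaction with DMSO and 100% = background rate lacking mevalonate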
TNAP inh noacc – blocks human TNAP activity with no phosphate acceptor present | P05186 | purified TNAP, CDP-star luminescence, 30 min | inhibition, % at 20 µM | 200,000 compounds, 0.26% hits | AID 1012;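 active = tissue-nonspecific alkaline phosphatase inhibition above about 50% at 20 µM in the single-dose screen, limit read from the data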;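 also: 0% = DMSO negative control and 100% = EDTA positive control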
* = called active by the depositor; . = no result given. An excerpt weighted towards active compounds, which were near 0.68% of everything screened.

SMILES | TNAP act hi DEA | Furin inh | Pf gametocyte | TNAP inh hiacc | HMGR II inh | TNAP inh noacc
COc1cc(/C=N/NC(=O)c2nc(-c3ccccc3)n(-c3ccccc3)n2)ccc1O | 1 | -16.1 | 9.1 | 0.1 | -4.7 | -13.5
COc1ccc2ccc(=O)oc2c1 | 1 | -43.2 | . | -3.9 | 14.6* | -10.0
Cc1ccc(C(=O)NC(=O)OCCn2c(C)cnc2[N+](=O)[O-])cc1 | 1 | 1.9 | 17.3 | -0.4 | -2.7 | -8.4
C/C(=N\NC1=NCCN1)c1ccc(Cl)cc1 | . | -2.8 | 18.6 | . | . | .
COc1ccc(CC(=O)NC2CCCc3ccccc32)cc1 (centres undefined) | 1.1 | -9.0 | -2.6 | -7.4 | -3.0 | -2.7
COCCCNC(=O)c1ccccc1-c1cc(C)no1 | . | -19.8 | 24.0 | . | . | .
Cc1cccc(-c2cc3nc(C)cc(NCCCN(C)C)n3n2)c1 | 1 | -5.7 | . | -3.5 | -1.4 | 53.1*
Cc1ccc(Nc2nnc(SCc3nc4ccccc4c(=O)[nH]3)s2)cc1 | 1 | -13.7 | 0.6 | -0.1 | -2.3 | 2.0
Cc1ccccc1-c1oc(C)c(C)[n+]1[O-] | 1 | -21.4 | 2.8 | -4.1 | 15.3* | -13.4
CCN1CCN(C(=O)c2cc3cc([N+](=O)[O-])ccc3oc2=O)CC1 | 0.9 | -41.3 | 10.8 | 13.8 | 3.1 | 10.3
COc1ccccc1C1C([N+](=O)[O-])=CC([N+](=O)[O-])=CN1C (centres undefined) | 0.9 | 0.2 | -7.2 | 7.0 | 1.2 | 21.7
Cc1nn(CCC(=O)O)c(C)c1C | 1 | -16.5 | . | -3.4 | -2.5 | -9.8
NS(=O)(=O)c1cccc(NC(=O)COC(=O)C2CCCCC2)c1 | 1 | -12.6 | . | 3.8 | 11.1* | 9.1
CC(NC1CCCCC1)C(=O)NN=C(c1ccccc1)c1ccccc1 (centres undefined) | 1.1 | -22.2 | . | -6.6 | 2.4 | -4.3
CCCCN(C(=S)SC)C1CCS(=O)(=O)C1 (centres undefined) | . | -20.9 | 13.6 | . | . | .
O=c1oc2c(O)c(O)cc3c(=O)oc4c(O)c(O)cc1c4c23 | 0.9 | -5.9 | . | 7.1 | 23.6* | 2.9
O=c1c(-c2ccc(O)cc2)coc2cc(OC3OC(CO)C(O)C(O)C3O)ccc12 (centres undefined) | 1.1 | -15.3 | . | -6.0 | -3.3 | -10.2
CCNC(=O)NC(=O)COC(=O)CCc1nc(=O)c2ccccc2n1C | 1 | -15.6 | 4.7 | -2.9 | -6.3 | 10.7
Cc1ccc(NC2(C#N)C(=O)Nc3ccccc32)cc1C (centres undefined) | 0.9 | -34.0 | -16.1 | 6.1 | 1.0 | 4.8
Cc1cc(C)cc(OCC(=O)N/N=C/c2ccco2)c1 | 1.1 | 2.6 | -8.7 | -7.7 | -7.3 | -12.8
Oc1ccc(N=Nc2n[nH]c(-c3ccc(Br)cc3)n2)cc1 | 0.6 | -0.4 | 2.9 | 44.0 | -4.2 | 74.9*
COCc1cc(C)n(CC(=O)OC)c(=O)c1C#N | 1 | -29.0 | . | -1.4 | 13.6* | -4.8
Cc1cc(N)n2ncc(-c3ccc(Cl)cc3)c2n1 | 1 | -20.1 | -36.8 | 2.8 | 10.6* | -11.2
Cc1[nH][nH]c(=O)c1C(c1ccc(-c2cccc(Cl)c2)o1)c1c(C)[nH][nH]c1=O | . | -14.5 | . | . | . | .
c1ccc(-c2nnc(SCc3nnc(-c4cccs4)o3)o2)cc1 | 1 | 0.6 | . | -3.4 | 15.9* | -5.9
C=CCN([C@H](C(=O)OC)C(C)C)S(=O)(=O)CCNCc1ccccc1 | . | . | 1.7 | . | . | .
COc1ccc(S(=O)(=O)N(C)C)cc1NC(=O)CSc1nnc(-c2cccnc2)o1 | 1 | -25.9 | . | -3.1 | 12.7* | -19.2
COc1cc(/C=N/Nc2ccc([N+](=O)[O-])cc2S(=O)(=O)N2CCOCC2)cc(OC)c1OC | 0.9 | -12.5 | 2.1 | 12.6 | -2.7 | 8.9
COc1ccc(NC(=O)Cn2cccc2)cc1Cl | 1 | -21.2 | . | -2.7 | 10.6* | -17.7
CC(C)CSc1n[nH]c(N)n1 | 1 | -19.2 | -12.1 | -0.9 | 0.4 | 50.0*
